Laboratory results published in the array DNA melting data of Ke et al. (doi:10.1101/2024.01.08.574731).

What was measured:
[1] = melting temperature; fluorescence melt of hairpins on a sequencing array, two-state fit, raised by 9.35 °C to match UV melts; conditions: sodium 0.088 M
Outline: (§1)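 On a sequenced MiSeq flow cell, library hairpins with annealed Cy3 and quencher oligos were imaged for Cy3 fluorescence in 2.5 °C steps up to 60 °C, in 50 mM Na-HEPES pH 8.0, 25 mM NaCl. Normalisation used pre-quench Cy3 and control constructs. Bootstrapped two-state fits gave melting temperature and folding enthalpy, combined by inverse variance across four replicates and with fitted temperatures raised by 9.35 °C to match UV melts.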

[2] = folding enthalpy; higher = less favourable; fluorescence melt of hairpins on a sequencing array, two-state fit; conditions: sodium 0.088 M
Outline: as §1

Q: Which Tm [1] does the source give for GGAACCGGAAACGGTCCC ((.((((....)))).)) here?
A: Its Tm is 52.9 °C.

Q: And the folding enthalpy [2]?
A: The folding enthalpy was -19.7 kcal/mol.

Q: What does the source list for GGAACGGAAACGTTCC ((((((....))))))?
A: Tm [1]: 64.2 °C; folding enthalpy [2]: -40.4 kcal/mol

Q: What does the source list for GGAACTCCGAAAGGATCC (((..(((....))))))?
A: Tm [1]: 27 °C; folding enthalpy [2]: -7.77 kcal/mol

Q: With GGAAGACGAAAGTCCTCC (((.(((....))).))) as the sequence, how does the Tm [1] read?
A: The Tm was 43 °C.

Q: What about the folding enthalpy [2] of the same sequence?
A: Its folding enthalpy is -21.4 kcal/mol.

Q: Which Tm [1] does the source give for GGAAGAGGAAACTCTTCC (((((((....))))))) here?
A: Its Tm is 58.2 °C.

Q: What about the folding enthalpy [2] of the same sequence?
A: The folding enthalpy was -42.1 kcal/mol.

Q: With GGAAGATCGAAAGATTCC (((..(((....)))))) as the sequence, how does the Tm [1] read?
A: The Tm was 29.8 °C.

Q: And the folding enthalpy [2]?
A: The folding enthalpy was -13.4 kcal/mol.

Q: Which Tm [1] does the source give for GGAAGCCGAAAGGCTCC (((.(((....)))))) here?
A: Its Tm is 56 °C.

Q: What about the folding enthalpy [2] of the same sequence?
A: Its folding enthalpy is -15.7 kcal/mol.

Q: Which Tm [1] does the source give for GGAAGCGAAAGCTTTCC ((((((....))).))) here?
A: Its Tm is 50.1 °C.

Q: What about the folding enthalpy [2] of the same sequence?
A: Its folding enthalpy is -30.2 kcal/mol.

Q: For GGAAGCGAAAGCTTTTCC ((((((....)))..))), which Tm [1] is on record?
A: The Tm was 33.4 °C.

Q: And the folding enthalpy [2]?
A: The folding enthalpy was -12.2 kcal/mol.

Q: Which Tm [1] does the source give for GGAAGCGGAAACGCTTTC (.(((((....))))).) here?
A: Its Tm is 53.7 °C.

Q: What about the folding enthalpy [2] of the same sequence?
A: The folding enthalpy was -21.2 kcal/mol.

Q: For GGAAGCGGAAACGTTTCC ((((.((....)).)))), which Tm [1] is on record?
A: Its Tm is 49.8 °C.

Q: What about the folding enthalpy [2] of the same sequence?
A: Its folding enthalpy is -39.7 kcal/mol.

Q: Which results are given for GGAAGGGAAACCTTCC ((((((....))))))?
A: Tm [1]: 55.2 °C; folding enthalpy [2]: -38 kcal/mol

Q: For GGAAGTCGAAAGACCTCC (((.(((....))).))), which Tm [1] is on record?
A: The Tm was 43.3 °C.

Q: And the folding enthalpy [2]?
A: Its folding enthalpy is -27.1 kcal/mol.

Q: Which Tm [1] does the source give for GGAAGTCGAAAGACTCC (((.(((....)))))) here?
A: The Tm was 53 °C.

Q: And the folding enthalpy [2]?
A: Its folding enthalpy is -17.9 kcal/mol.

Q: Which Tm [1] does the source give for GGAAGTGGAAACACTCCC ((.((((....)))).)) here?
A: Its Tm is 42.7 °C.

Q: What about the folding enthalpy [2] of the same sequence?
A: Its folding enthalpy is -23 kcal/mol.

Q: What does the source list for GGAAGTGGAAACGTTTCC ((((..(....)..))))?
A: Tm [1]: 37.6 °C; folding enthalpy [2]: -13.3 kcal/mol

Q: Which results are given for GGAATACGAAAGTAGTCC (((.(((....))).)))?
A: Tm [1]: 51.8 °C; folding enthalpy [2]: -33.9 kcal/mol

Q: What does the source list for GGAATAGGAAACCATTCC (((((.(....).)))))?
A: Tm [1]: 34.3 °C; folding enthalpy [2]: -25.7 kcal/mol

Q: Which Tm [1] does the source give for GGAATCCCGAAAGGGTCC (((..(((....)))))) here?
A: The Tm was 33 °C.

Q: What about the folding enthalpy [2] of the same sequence?
A: Its folding enthalpy is -13.2 kcal/mol.

Q: Which Tm [1] does the source give for GGAATCCGAAAGGACTCC (((.(((....))).))) here?
A: The Tm was 46.3 °C.

Q: And the folding enthalpy [2]?
A: The folding enthalpy was -26.2 kcal/mol.

Q: For GGAATCCGAAAGGATCC (((.(((....)))))), which Tm [1] is on record?
A: Its Tm is 50 °C.

Q: And the folding enthalpy [2]?
A: Its folding enthalpy is -19.6 kcal/mol.

Q: With GGAATCGAAAGATGATCC ((((((....)))..))) as the sequence, how does the Tm [1] read?
A: Its Tm is 29 °C.

Q: What about the folding enthalpy [2] of the same sequence?
A: The folding enthalpy was -17.8 kcal/mol.

Q: Which Tm [1] does the source give for GGAATCGAAAGATTCC ((((((....)))))) here?
A: Its Tm is 64.3 °C.

Q: And the folding enthalpy [2]?
A: Its folding enthalpy is -32.3 kcal/mol.

Q: With GGAATGCCGAAAGGCTCC (((..(((....)))))) as the sequence, how does the Tm [1] read?
A: Its Tm is 34.5 °C.

Q: What about the folding enthalpy [2] of the same sequence?
A: The folding enthalpy was -10.2 kcal/mol.

Q: What does the source list for GGAATGCGAAAGCAATCC (((.(((....))).)))?
A: Tm [1]: 50.9 °C; folding enthalpy [2]: -25.6 kcal/mol

Q: For GGAATGCGAAAGCAGTCC (((.(((....))).))), which Tm [1] is on record?
A: The Tm was 61.2 °C.

Q: And the folding enthalpy [2]?
A: The folding enthalpy was -36.6 kcal/mol.

Q: With GGAATGGGAAACTGTTCC ((((..(....)..)))) as the sequence, how does the Tm [1] read?
A: The Tm was 35 °C.

Q: What about the folding enthalpy [2] of the same sequence?
A: The folding enthalpy was -25.8 kcal/mol.

Q: Which results are given for GGAATTCGAAAGAATCC (((.(((....))))))?
A: Tm [1]: 39 °C; folding enthalpy [2]: -20.9 kcal/mol

Q: Which results are given for GGAATTGAAAAATTCC ((((((....))))))?
A: Tm [1]: 48 °C; folding enthalpy [2]: -28.9 kcal/mol

Q: Which Tm [1] does the source give for GGAATTGGAAACAATTCC (((((((....))))))) here?
A: The Tm was 56.3 °C.

Q: What about the folding enthalpy [2] of the same sequence?
A: The folding enthalpy was -45.1 kcal/mol.

Q: For GGACAACGAAAGTTTTCC (((.(((....))).))), which Tm [1] is on record?
A: The Tm was 41.2 °C.

Q: What about the folding enthalpy [2] of the same sequence?
A: Its folding enthalpy is -29.2 kcal/mol.

Q: For GGACAAGGAAACTTGTCC (((((((....))))))), which Tm [1] is on record?
A: Its Tm is 61 °C.

Q: What about the folding enthalpy [2] of the same sequence?
A: Its folding enthalpy is -45 kcal/mol.

Q: What does the source list for GGACACGAAAGTGCATCC ((((((....)))..)))?
A: Tm [1]: 32.7 °C; folding enthalpy [2]: -11.8 kcal/mol

Q: Which Tm [1] does the source give for GGACACGAAAGTGCCTCC ((((((....)))..))) here?
A: Its Tm is 42.1 °C.

Q: And the folding enthalpy [2]?
A: Its folding enthalpy is -16.7 kcal/mol.
